Results as given in ChEMBL document CHEMBL3769372, “Specific Inhibitors of HIV Capsid Assembly Binding to the C-Terminal Domain of the Capsid Protein: Evaluation of 2-Arylquinazolines as Potential Antiviral Compounds” (J Med Chem, 2016).
Residues, ends and D or L forms follow the SMILES beside them.

Key:
[1] = molecular target: T1, Structural capsid protein (Human immunodeficiency virus 1, UniProt Q76129); assay: Binding affinity to HIV1 NL4-3 capsid C-terminal domain (146 to 231 residues) by isothermal titration calorimetry
How it was run: (§1)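 ITC at 25 °C (Auto-iTC200) in 30 mM MES pH 6.0, 10% glycerol, 2 mM 2-mercaptoethanol, 2% DMSO. Protein and peptide concentrations were set by HPLC amino acid analysis. 320–350 µM peptide ligand was injected in 2 µl steps into 23–33 µM protein until saturated. A buffer-only injection control was run, and titrations were repeated in two buffers of differing ionization enthalpy.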

[2] = molecular target: T1, Structural capsid protein; assay: Binding affinity to full length HIV1 NL4-3 capsid (1 to 231 residues) by isothermal titration calorimetry; how it was run: as §1
[3] = Binding affinity to recombinant HIV1 NL4-3 capsid Y169A mutant by isothermal titration calorimetry; set-up: species or system Human immunodeficiency virus 1
How it was run: (§2)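 Point mutants made by PCR, expressed solubly in E. coli BL21(DE3)RIL, enriched by ammonium sulphate fractionation (20–50%), then MonoS cation exchange (pH 5.5) and Superdex75 gel filtration. Binding by ITC at 25 °C in 30 mM MES pH 6.0, 10% glycerol, 2 mM 2-mercaptoethanol, 2% DMSO. 320–350 µM peptide ligand was injected in 2 µl steps into 23–33 µM protein, with a buffer-only control.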

[4] = Binding affinity to recombinant HIV1 NL4-3 capsid N183A mutant by isothermal titration calorimetry; set-up: species or system Human immunodeficiency virus 1; how it was run: as §2
[5] = Binding affinity to recombinant HIV1 NL4-3 capsid E187A mutant by isothermal titration calorimetry; set-up: species or system Human immunodeficiency virus 1; how it was run: as §2
[6] = Binding affinity to recombinant HIV1 NL4-3 capsid L211A mutant by isothermal titration calorimetry; set-up: species or system Human immunodeficiency virus 1; how it was run: as §2
[7] = Binding affinity to recombinant HIV1 NL4-3 capsid L211S mutant by isothermal titration calorimetry; set-up: species or system Human immunodeficiency virus 1; how it was run: as §2
[8] = tested on: Human immunodeficiency virus 1; assay: Selectivity ratio of Kd for recombinant HIV1 NL4-3 capsid Y169A mutant to Kd for full length HIV1 capsid (1 to 231 residues)
How it was run: (§3)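 Ratio of ITC-derived KD for each mutant CA to KD for wild-type CA. Titrations were at 25 °C in 30 mM MES pH 6.0, 10% glycerol, 2 mM 2-mercaptoethanol, 2% DMSO. Peptide ligand (320–350 µM) was injected into 23–33 µM protein, with a buffer-only control.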

[9] = tested on: Human immunodeficiency virus 1; assay: Selectivity ratio of Kd for recombinant HIV1 NL4-3 capsid N183A mutant to Kd for full length HIV1 capsid (1 to 231 residues); how it was run: as §3
[10] = tested on: Human immunodeficiency virus 1; assay: Selectivity ratio of Kd for recombinant HIV1 NL4-3 capsid E187A mutant to Kd for full length HIV1 capsid (1 to 231 residues); how it was run: as §3
[11] = tested on: Human immunodeficiency virus 1; assay: Selectivity ratio of Kd for recombinant HIV1 NL4-3 capsid L211A mutant to Kd for full length HIV1 capsid (1 to 231 residues); how it was run: as §3
[12] = tested on: Human immunodeficiency virus 1; assay: Selectivity ratio of Kd for recombinant HIV1 NL4-3 capsid L211S mutant to Kd for full length HIV1 capsid (1 to 231 residues); how it was run: as §3
[13] = molecular target: T1, Structural capsid protein; assay: Binding affinity to recombinant N-terminal GST-tagged HIV1 NL4-3 capsid C-terminal domain (146 to 231 residues) incubated for 2 hrs by alphascreen assay
How it was run: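 AlphaScreen competition: GST-fused CA (60 nM) on glutathione acceptor beads and biotinylated peptide (30 nM) on streptavidin donor beads, beads 10 µg/ml. Buffer was PBS, 0.05% Tween 20, 2 mM DTT. Compounds were titrated 0.2–200 µM and incubated 2 h at RT, with emission read at 520–620 nm. Inhibition was normalized to DMSO-only (max) and buffer (min) controls.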

[14] = tested on: Human immunodeficiency virus 1; assay: Antiviral activity against HIV1 NL4-3 infected in human TZM-bl cells assessed as inhibition of viral replication administered 6 hrs postinfection measured 48 hrs by luciferase reporter gene assay; type: functional, organism-based; conditions: Human immunodeficiency virus 1, NL4-3, TZM-bl
How it was run: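 TZM-bl cells infected with NL4-3 stock (from MT-4 co-culture) at MOI 1; at 6 h p.i. medium replaced with DMEM containing compound, refreshed at 30 h p.i.; supernatants collected at 52 h p.i. and titrated on fresh TZM-bl cells; infection read by luciferase at 48 h p.i.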

[15] = Cytotoxicity against human TZM-bl cells assessed as cell viability at 10 uM after 48 hrs by MTS assay relative to control; type: cell-based; conditions: read-out: Activity
How it was run: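 TZM-bl cells (DMEM, 10% FBS, 10 mM HEPES) incubated with compound at 37 °C, 5% CO2 for 48 h in parallel with the infectivity assay; viability by MTS read-out. Tested in triplicate at 10 µM final, with titration 0.625–20 µM; values normalized to DMSO-only treated cells.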

[16] = molecular target: T1, Structural capsid protein; assay: Binding affinity to HIV1 NL4-3 capsid at 25 degC by isothermal titration calorimetry; how it was run: as §1
[17] = molecular target: T1, Structural capsid protein; assay: Binding affinity to full length HIV1 NL4-3 dimeric capsid (1 to 231 residues) by isothermal titration calorimetry
How it was run: (§4)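 VP-ITC at 25 °C in 30 mM MES pH 6.0 with 10% glycerol, 2 mM 2-mercaptoethanol and 2% DMSO; protein concentrations by HPLC amino acid analysis. Ligand concentration was estimated by UV spectra after centrifugation to remove precipitate. 9 µl aliquots of 31 µM ligand went into 3.9 µM CA dimer or 3.1 µM CA CTD dimer to saturation. Ligand-into-buffer heat was subtracted.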

[18] = molecular target: T1, Structural capsid protein; assay: Binding affinity to HIV1 NL4-3 dimeric capsid C-terminal domain (146 to 231 residues) by isothermal titration calorimetry; how it was run: as §4

T1 sequence (Q76129 whole entry, the tested form may be a part): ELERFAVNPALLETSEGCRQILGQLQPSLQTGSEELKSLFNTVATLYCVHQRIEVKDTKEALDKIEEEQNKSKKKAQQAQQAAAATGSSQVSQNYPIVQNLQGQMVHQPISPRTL

Compound | IC50 [13] | IC50 [14] | viability at 48 h, 10 µM [15] | further results
CC[C@H](C)[C@H](N)C(=O)N[C@H](C(=O)N[C@@H](Cc1ccccc1)C(=O)N[C@@H](CCC(=O)O)C(=O)N[C@@H](CC(=O)O)C(=O)N[C@@H](CC(C)C)C(=O)N[C@@H](CC(C)C)C(=O)N[C@@H](CC(=O)O)C(=O)N[C@@H](Cc1ccc(O)cc1)C(=O)N[C@@H](Cc1ccc(O)cc1)C(=O)NCC(=O)N1CCC[C@H]1C(N)=O)[C@@H](C)O (H-ITFEDLLDYYGP-NH2) | – | – | – | Kd [1]: 3 µM; Kd [2]: 4 µM; Kd [3]: 13 µM; Kd [4]: 53 µM; Kd [5]: 5 µM; Kd [6]: 15 µM; Kd [7]: 84 µM; Selectivity ratio [8]: 3; Selectivity ratio [9]: 13; Selectivity ratio [10]: 1; Selectivity ratio [11]: 4; Selectivity ratio [12]: 21
CC(=O)c1ccc(Nc2nc(-c3cccnc3)nc3ccccc23)cc1 | 14 µM | 8 µM | 93% | –
CCOC(=O)c1cccc(Nc2nc(-c3cccnc3)nc3ccccc23)c1 | 68 µM | 5 µM | 83% | –
OC(c1ccc(Nc2nc(-c3cccnc3)nc3ccccc23)cc1)C(F)(F)F (stereo not drawn) | > 100 µM | 10 µM | 87% | –
CS(=O)(=O)c1ccc(Nc2nc(-c3ccncc3)nc3ccccc23)cc1 | > 100 µM | > 10 µM | 97% | –
CONC(=O)c1ccc(Nc2nc(-c3cccnc3)nc3ccccc23)cc1 | 63 µM | > 10 µM | 99% | –
CC(=O)c1ccc(Nc2nc(-c3ccncc3)nc3ccccc23)cc1 | 9 µM | 4.6 µM | 96% | –
CCOC(=O)Cc1ccc(Nc2nc(-c3cccnc3)nc3ccccc23)cc1 | > 100 µM | > 10 µM | 98% | –
CCOC(=O)c1cccc(Nc2nc(-c3ccncc3)nc3ccccc23)c1 | 21 µM | 5.3 µM | 96% | –
CON(C)C(=O)c1ccc(Nc2nc(-c3cccnc3)nc3ccccc23)cc1 | 37 µM | > 10 µM | 97% | –
O=C(NCCF)c1ccc(Nc2nc(-c3cccnc3)nc3ccccc23)cc1 | 3 µM | > 10 µM | 90% | –
O=C(O)c1ccc(-c2nc(-c3ccccc3)c(-c3ccccc3)[nH]2)cc1 | – | – | – | Kd [16]: 85 µM
CSc1ccc(Nc2nc(-c3ccncc3)nc3ccccc23)cc1 | – | 10 µM | 95% | –
OC(c1ccc(Nc2nc(-c3cccnc3)nc3ccccc23)cc1)(C(F)(F)F)C(F)(F)F | > 100 µM | – | 46% | –
CCOC(=O)c1ccc(Nc2nc(-c3cccnc3C)nc3ccccc23)cc1 | 14 µM | > 10 µM | 100% | –
CCOC(=O)c1ccccc1Nc1nc(-c2ccncc2)nc2ccccc12 | 37 µM | > 10 µM | 97% | –
CCOC(=O)c1ccc(Nc2nc(-c3cccnc3)nc3ccccc23)cc1 | 47 µM | 4.7 µM | 84% | –
CCNC(=O)c1ccc(Nc2nc(-c3cccnc3)nc3ccccc23)cc1 | > 100 µM | > 10 µM | 97% | –
CCNS(=O)(=O)c1ccc(Nc2nc(-c3cccnc3)nc3ccccc23)cc1 | > 100 µM | > 10 µM | 97% | –
CCOC(=O)c1ccc(Nc2nc(-c3ccncc3)nc3ccccc23)cc1 | 8 µM | > 10 µM | 96% | Kd [2]: 0.14 µM; Kd [4]: 0.89 µM; Kd [7]: 1.9 µM; Kd [17]: 0.14 µM; Kd [18]: 0.038 µM; Selectivity ratio [9]: 7; Selectivity ratio [12]: 14
CC(=O)c1cccc(Nc2nc(-c3cccnc3)nc3ccccc23)c1 | 30 µM | 8 µM | 89% | –
C[S+]([O-])c1ccc(Nc2nc(-c3ccncc3)nc3ccccc23)cc1 (stereo not drawn) | > 100 µM | > 10 µM | 98% | –
NS(=O)(=O)c1ccc(Nc2nc(-c3cccnc3)nc3ccccc23)cc1 | 80 µM | > 10 µM | 98% | –
NC(=O)c1ccc(Nc2nc(-c3ccncc3)nc3ccccc23)cc1 | > 100 µM | > 10 µM | 97% | –
O=C(O)c1ccc(Nc2nc(-c3ccncc3)nc3ccccc23)cc1 | > 100 µM | > 10 µM | 98% | –
O=C(NCCO)c1ccc(Nc2nc(-c3cccnc3)nc3ccccc23)cc1 | > 100 µM | > 10 µM | 100% | –
CC(O)c1ccc(Nc2nc(-c3cccnc3)nc3ccccc23)cc1 (stereo not drawn) | > 100 µM | > 10 µM | 98% | –
N#Cc1ccc(Nc2nc(-c3ccncc3)nc3ccccc23)cc1 | 4 µM | > 10 µM | 96% | –
O=C(c1ccc(Nc2nc(-c3cccnc3)nc3ccccc23)cc1)C(F)(F)F | > 100 µM | – | 62% | –
